Assay results published in ChEMBL document CHEMBL1240362, “Intrapulmonary pharmacokinetics of S-013420, a novel bicyclolide antibacterial, in healthy Japanese subjects” (Antimicrob Agents Chemother, 2010).
Converted amounts (≈) assume the structure as drawn.

Key:
Homo sapiens [1] = assay: Toxicity in healthy human assessed as neutrophil count in bronchoalveolar fluid at […], po administered as single dose after 2 hrs; format: organism-based, Lung; parameters: route oral; conditions: in vivo
How it was run: (§1)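 Healthy Japanese male never-smokers, aged 20 to 45 years with normal BMI, got one open-label oral 400 mg suspension dose. Four subjects per time group had one fiber-optic bronchoscopic BAL at the assigned post-dose time. The first aliquot was discarded and the last three were pooled. BAL fluid was held on ice and spun at 400 × g for 5 min at 4°C. Pellet cells were counted by hemocytometer, with a differential count on a stained cytocentrifuge preparation.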

Homo sapiens [2] = assay: Toxicity in healthy human assessed as neutrophil count in bronchoalveolar fluid at […], po administered as single dose after 12 hrs; format: organism-based, Lung; parameters: route oral; conditions: in vivo; how it was run: as §1
Homo sapiens [3] = assay: Toxicity in healthy human assessed as lymphocytes count in bronchoalveolar fluid at […], po administered as single dose after 6 hrs; format: organism-based, Lung; parameters: route oral; conditions: in vivo; how it was run: as §1
Homo sapiens [4] = assay: Toxicity in healthy human assessed as lymphocytes count in bronchoalveolar fluid at […], po administered as single dose after 12 hrs; format: organism-based, Lung; parameters: route oral; conditions: in vivo; how it was run: as §1
Homo sapiens [5] = assay: Toxicity in healthy human assessed as eosinophil count in bronchoalveolar fluid at […], po administered as single dose after 2 hrs; format: organism-based, Lung; parameters: route oral; conditions: in vivo; how it was run: as §1
Homo sapiens [6] = assay: Toxicity in healthy human assessed as other cellular fractions in bronchoalveolar fluid at […], po administered as single dose after 12 hrs; format: organism-based, Lung; parameters: route oral; conditions: in vivo; how it was run: as §1
[7] = Plasma concentration in healthy human at […], po after 6 hrs; format: ADME, organism-based; parameters: route oral
How it was run: (§2)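 Healthy nonsmoking Japanese men, 20-45 y, given one oral 400 mg suspension dose. Blood drawn at 0-72 h, spun at 1,600 × g for 10 min at 4°C, plasma kept at −20°C. Drug measured by validated LC/MS/MS, linear 0.005-5 μg/ml. Values are mean ± SD, n = 28. Cmax, Tmax and t1/2,z are model-independent; AUC0-24 by trapezoidal method.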

[8] = Plasma concentration in healthy human at […], po after 12 hrs; format: ADME, organism-based; parameters: route oral; how it was run: as §2
[9] = Drug level in epithelial lining fluid of healthy human at […], po administered as single dose after 10 hrs; format: ADME, organism-based; parameters: route oral; conditions: read-out: Drug uptake
How it was run: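 Four healthy male volunteers per BAL time (2-24 h) after one oral 400 mg suspension dose. Single bronchoscopic lavage; first aliquot discarded, next three pooled. Supernatant separated at 400 × g, 5 min, 4°C, and drug assayed by LC/MS/MS. ELF level = CBAL × urea plasma/urea BAL, with urea corrected for blood contamination via RBC ratio. PK parameters are model-independent, based on the mean concentration at each time.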

[10] = Drug level in alveolar macrophages of healthy human at […], po administered as single dose after 2 hrs; format: ADME, organism-based, Macrophage; parameters: route oral; conditions: read-out: Drug uptake
How it was run: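 One oral 400 mg suspension dose; four volunteers lavaged at each time (2-24 h). Cell pellet from the pooled 2nd-4th aspirates was counted (hemocytometer, stained cytospin differential). Drug in cell suspension measured by HPLC, divided by AM volume assuming 2.42 μl/10^6 cells. Cmax and Tmax are model-independent, based on mean concentrations at each time.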

[11] = Ratio of drug level in epithelial lining fluid to plasma in healthy human at […] administered as single dose after 2 hrs; format: ADME, organism-based; parameters: route oral; conditions: po
How it was run: (§3)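 For each subject, ELF or AM drug level after the single oral 400 mg dose is divided by the plasma level sampled at the BAL time (2-24 h). Ratios are summarized per four-subject group.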

[12] = Ratio of drug level in epithelial lining fluid to plasma in healthy human at […], po administered as single dose after 6 hrs; format: ADME, organism-based; parameters: route oral; how it was run: as §3
[13] = Ratio of drug level in epithelial lining fluid to plasma in healthy human at […] administered as single dose after 8 hrs; format: ADME, organism-based; parameters: route oral; conditions: po; how it was run: as §3
Staphylococcus aureus [14] = assay: Antimicrobial activity against erythromycin-susceptible Staphylococcus aureus; format: functional
Haemophilus influenzae = assay: Antimicrobial activity against Haemophilus influenzae; format: functional
Staphylococcus aureus [15] = assay: Antimicrobial activity against methicillin susceptible Staphylococcus aureus; format: functional
[16] = Ratio of AUC (0 to 24 hrs) in plasma of healthy human to MIC90 for Streptococcus pneumoniae; format: functional
[17] = Ratio of AUC (0 to 24 hrs) in plasma of healthy human to MIC90 for Moraxella catarrhalis; format: functional
[18] = Cmax in plasma of healthy human at 400 mg, po administered as single dose
[19] = Tmax in plasma of healthy human at 400 mg, po administered as single dose
[20] = Cmax in alveolar macrophages of healthy human at 400 mg, po administered as single dose
[21] = Tmax in epithelial lining fluid of healthy human at 400 mg, po administered as single dose
[22] = Terminal-phase half-life in plasma of healthy human at 400 mg, po administered as single dose; conditions: read-out: beta t1/2 (converted)
[23] = Terminal-phase half-life in epithelial lining fluid of healthy human at 400 mg, po administered as single dose; conditions: read-out: beta t1/2 (converted)
[24] = AUC (0 to 24 hrs) in plasma of healthy human at 400 mg, po administered as single dose by linear trapezoidal method
[25] = Ratio of drug level in alveolar macrophages to plasma in healthy human at 400 mg, po administered as single dose after 8 hrs
[26] = Ratio of drug level in alveolar macrophages to plasma in healthy human at 400 mg, po administered as single dose after 10 hrs
[27] = Ratio of drug level in epithelial lining fluid to plasma in healthy human at 400 mg, po administered as single dose after 10 hrs
[28] = Ratio of drug level in epithelial lining fluid to plasma in healthy human at 400 mg, po administered as single dose after 24 hrs
[29] = AUC (0 to 24 hrs) in alveolar macrophages of healthy human at 400 mg, po administered as single dose by linear trapezoidal method
Homo sapiens [30] = assay: Toxicity in healthy human assessed as eosinophil count in bronchoalveolar fluid at 400 mg, po administered as single dose after 6 hrs; conditions: in vivo
Homo sapiens [31] = assay: Toxicity in healthy human assessed as eosinophil count in bronchoalveolar fluid at 400 mg, po administered as single dose after 10 hrs; conditions: in vivo
Homo sapiens [32] = assay: Toxicity in healthy human assessed as alveolar macrophage count in bronchoalveolar fluid at 400 mg, po administered as single dose after 4 hrs; conditions: in vivo
Homo sapiens [33] = assay: Toxicity in healthy human assessed as alveolar macrophage count in bronchoalveolar fluid at 400 mg, po administered as single dose after 8 hrs; conditions: in vivo

concentration at 6 h [7]: 540 ng/mL
concentration at 12 h [8]: 424 ng/mL
concentration at 10 h [9]: 10000 ng/mL
concentration at 2 h [10]: 61000 ng/mL
Kp at 2 h [11]: 26.3
Kp at 6 h [12]: 27
Kp at 8 h [13]: 25.9
MIC90 (Staphylococcus aureus [14]): 0.25 µg/mL (≈ 0.297 µM)
MIC90 (Haemophilus influenzae): 8 µg/mL (≈ 9.51 µM)
MIC90 (Staphylococcus aureus [15]): ≤ 0.063 µg/mL
Cmax [18]: 687 ng/mL
Tmax [19]: 2.27 h
Cmax [20]: 176000 ng/mL
Tmax [21]: 2 h
half-life [22]: 17.5 h
half-life [23]: 14.8 h
AUC(0-t) at 24 h [24]: 10.5 µg·h/mL
Kp at 8 h [25]: 283
Kp at 10 h [26]: 260
Kp at 10 h [27]: 23.2
Kp at 24 h [28]: 21.3
AUC(0-t) at 24 h [29]: 2560 µg·h/mL
Structure (SMILES): CC[C@H]1OC(=O)[C@H](C)C(=O)[C@H](C)[C@@H](O[C@@H]2O[C@H](C)C[C@H](N(C)C)[C@H]2O)[C@@]2(C)C[C@@H](C)/C(=N\C(C)=O)[C@H](C)[C@@H](OC/C(=N\OCc3ccc(-n4cccn4)nc3)CO2)[C@]1(C)O [MODITHROMYCIN]
Activity (Homo sapiens [1]): 0%
Activity (Homo sapiens [2]): 0%
Activity (Homo sapiens [3]): 13%
Activity (Homo sapiens [4]): 13.3%
Activity (Homo sapiens [5]): 0%
Activity (Homo sapiens [6]): 0%
RatioAUC/MIC [16]: 83.6
RatioAUC/MIC [17]: 20.9
Activity (Homo sapiens [30]): 0%
Activity (Homo sapiens [31]): 0.1%
Activity (Homo sapiens [32]): 87.1%
Activity (Homo sapiens [33]): 90.4%
